Experimental data taken from ChEMBL document CHEMBL1143812, “A novel bis-tetrahydrofuranylurethane-containing nonpeptidic protease inhibitor (PI), GRL-98065, is potent against multiple-PI-resistant human immunodeficiency virus in vitro” (Antimicrob Agents Chemother, 2007).

How the values were obtained:
[1] = system: Human immunodeficiency virus 1; test: Antiviral activity against ritonavir-resistant HIV1 in MT4 cells assessed as inhibition of p24 Gag protein expression by MTT assay; assay type: functional, organism-based; settings: Human immunodeficiency virus 1, MT4
Summary of the method: (§1)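 MT-4 cells (10^5/ml) infected with 100 TCID50s of wild-type or PI-resistant NL4-3 virus and incubated at 37°C with or without graded drug concentrations. On day 7, supernatant p24 Gag was measured by chemiluminescent enzyme immunoassay. […] Assays were run in duplicate or triplicate.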

[2] = system: Human immunodeficiency virus 1; test: Antiviral activity against idinavir-resistant HIV1 in MT4 cells assessed as inhibition of p24 Gag protein expression by MTT assay; assay type: functional, organism-based; settings: Human immunodeficiency virus 1, MT4; summary of the method: as §1
[3] = system: Human immunodeficiency virus 1; test: Antiviral activity against nelfinavir-resistant HIV1 in MT4 cells assessed as inhibition of p24 Gag protein expression by MTT assay; assay type: functional, organism-based; settings: Human immunodeficiency virus 1, MT4; summary of the method: as §1
[4] = system: Human immunodeficiency virus 1; test: Antiviral activity against atazanavir-resistant HIV1 in MT4 cells assessed as inhibition of p24 Gag protein expression by MTT assay; assay type: functional, organism-based; settings: Human immunodeficiency virus 1, MT4; summary of the method: as §1
[5] = system: Human immunodeficiency virus 1; test: Antiviral activity against lopinavir-resistant HIV1 in MT4 cells assessed as inhibition of p24 Gag protein expression by MTT assay; assay type: functional, organism-based; settings: Human immunodeficiency virus 1, MT4; summary of the method: as §1
[6] = system: Human immunodeficiency virus 1; test: Antiviral activity against amprenavir-resistant HIV1 in MT4 cells assessed as inhibition of p24 Gag protein expression by MTT assay; assay type: functional, organism-based; settings: Human immunodeficiency virus 1, MT4; summary of the method: as §1
[7] = system: Human immunodeficiency virus 1; test: Antiviral activity against HIV1 GRL98065p20 in MT4 cells assessed as inhibition of p24 Gag protein expression by MTT assay; assay type: functional, organism-based; settings: Human immunodeficiency virus 1, MT4; summary of the method: as §1
[8] = system: Human immunodeficiency virus 1; test: Antiviral activity against HIV1 GRL98065p30 in MT4 cells assessed as inhibition of p24 Gag protein expression by MTT assay; assay type: functional, organism-based; settings: Human immunodeficiency virus 1, MT4; summary of the method: as §1
[9] = system: Human immunodeficiency virus 1; test: Antiviral activity against HIV1 GRL98065p40 in MT4 cells assessed as inhibition of p24 Gag protein expression by MTT assay; assay type: functional, organism-based; settings: Human immunodeficiency virus 1, MT4; summary of the method: as §1
[10] = system: Human immunodeficiency virus 1; test: Antiviral activity against wild type HIV1 ERS104prc X4 in phytohemagglutininin-activated PBMCs assessed as inhibition of p24 Gag protein expression by MTT assay; assay type: functional, organism-based
Summary of the method: (§2)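 PHA-activated PBMCs (10^6/ml) infected with 50 TCID50s of each isolate and cultured with or without drug in 10-fold serial dilutions. The read-out was supernatant p24 Gag by chemiluminescent enzyme immunoassay. Assays were run in duplicate or triplicate, with one donor per experiment and three donors in total.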

[11] = system: Human immunodeficiency virus 1; test: Antiviral activity against HIV1 MDR/TM X4 in phytohemagglutininin-activated PBMCs assessed as inhibition of p24 Gag protein expression by MTT assay; assay type: functional, organism-based
Summary of the method: (§3)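 PHA-activated PBMCs (10^6/ml) infected with 50 TCID50s of each isolate and cultured with or without drug in 10-fold serial dilutions. The read-out was supernatant p24 Gag by chemiluminescent enzyme immunoassay. […] Assays were run in duplicate or triplicate, with one donor per experiment and three donors in total.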

[12] = system: Human immunodeficiency virus 1; test: Antiviral activity against HIV1 MDR/MM R5 in phytohemagglutininin-activated PBMCs assessed as inhibition of p24 Gag protein expression by MTT assay; assay type: functional, organism-based; summary of the method: as §3
[13] = system: Human immunodeficiency virus 1; test: Antiviral activity against HIV1 MDR/JSL R5 in phytohemagglutininin-activated PBMCs assessed as inhibition of p24 Gag protein expression by MTT assay; assay type: functional, organism-based; summary of the method: as §3
[14] = system: Human immunodeficiency virus 1; test: Antiviral activity against HIV1 MDR/B X4 in phytohemagglutininin-activated PBMCs assessed as inhibition of p24 Gag protein expression by MTT assay; assay type: functional, organism-based; summary of the method: as §3
[15] = system: Human immunodeficiency virus 1; test: Antiviral activity against HIV1 MDR/C X4 in phytohemagglutininin-activated PBMCs assessed as inhibition of p24 Gag protein expression by MTT assay; assay type: functional, organism-based; summary of the method: as §3
[16] = system: Human immunodeficiency virus 1; test: Antiviral activity against HIV1 MDR/G X4 in phytohemagglutininin-activated PBMCs assessed as inhibition of p24 Gag protein expression by MTT assay; assay type: functional, organism-based; summary of the method: as §2
[17] = system: Human immunodeficiency virus 1; test: Antiviral activity against HIV1 92UG029 X4 subtype A in phytohemagglutininin-activated PBMCs assessed as inhibition of p24 Gag protein expression by MTT assay; assay type: functional, organism-based; summary of the method: as §3
[18] = system: Human immunodeficiency virus 1; test: Antiviral activity against HIV1 92UG037 subtype A R5 in phytohemagglutininin-activated PBMCs assessed as inhibition of p24 Gag protein expression by MTT assay; assay type: functional, organism-based; summary of the method: as §3
[19] = system: Human immunodeficiency virus 1; test: Antiviral activity against HIV1 BaL R5 subtype B in phytohemagglutininin-activated PBMCs assessed as inhibition of p24 Gag protein expression by MTT assay; assay type: functional, organism-based; summary of the method: as §2
[20] = system: Human immunodeficiency virus 1; test: Antiviral activity against HIV1 97ZA003 R5 subtype C in phytohemagglutininin-activated PBMCs assessed as inhibition of p24 Gag protein expression by MTT assay; assay type: functional, organism-based; summary of the method: as §3
[21] = system: Human immunodeficiency virus 1; test: Antiviral activity against HIV1 92TH019 R5 subtype E in phytohemagglutininin-activated PBMCs assessed as inhibition of p24 Gag protein expression by MTT assay; assay type: functional, organism-based; summary of the method: as §3
[22] = system: Human immunodeficiency virus 1; test: Antiviral activity against saquinavir-resistant HIV1 in MT4 cells assessed as inhibition of p24 Gag protein expression by MTT assay; assay type: functional, organism-based; settings: Human immunodeficiency virus 1, MT4; summary of the method: as §1
[23] = system: Human immunodeficiency virus 1; test: Antiviral activity against HIV1 LAI in MT2 cells assessed as inhibition of p24 Gag protein expression by MTT assay; assay type: functional, organism-based; settings: Human immunodeficiency virus 1, LAI
Summary of the method: (§4)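 MT-2 cells (2 × 10^4/ml) were infected with 100 TCID50s of the HIV-1LAI, HIV-2EHO or HIV-2ROD strain. They were cultured with serial drug concentrations at 37°C for 7 days. MTT was then added for 4 h at 37°C, formazan was dissolved in acidified isopropanol with 4% Triton X-100, and optical density was read. EC50 is the mean of three independent experiments, each run in duplicate.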

[24] = system: Human immunodeficiency virus 2; test: Antiviral activity against HIV2 EHO in MT2 cells assessed as inhibition of p24 Gag protein expression by MTT assay; assay type: functional, organism-based; settings: Human immunodeficiency virus 2, EHO; summary of the method: as §4
[25] = system: Human immunodeficiency virus 2; test: Antiviral activity against HIV2 ROD in MT2 cells assessed as inhibition of p24 Gag protein expression by MTT assay; assay type: functional, organism-based; settings: Human immunodeficiency virus 2, ROD; summary of the method: as §4
[26] = Cytotoxicity against human MT2 cells assessed as inhibition of p24 Gag protein expression by MTT assay; assay type: cell-based
[27] = system: Human immunodeficiency virus 1; test: Antiviral activity against HIV1 NL4-3 in MT4 cells by MTT assay; assay type: functional, organism-based; settings: Human immunodeficiency virus 1, NL4-3, MT4

SMILES	EC50 [1] [nM]	EC50 [2] [nM]	EC50 [3] [nM]	EC50 [4] [nM]	EC50 [5] [nM]	EC50 [6] [nM]	EC50 [7] [nM]	EC50 [8] [nM]	EC50 [9] [nM]	EC50 [10] [nM]	EC50 [11] [nM]	EC50 [12] [nM]	EC50 [13] [nM]	EC50 [14] [nM]	EC50 [15] [nM]	EC50 [16] [nM]	EC50 [17] [nM]	EC50 [18] [nM]	EC50 [19] [nM]	EC50 [20] [nM]	further results
COC(=O)N[C@H](C(=O)N[C@@H](Cc1ccccc1)[C@@H](O)CN(Cc1ccc(-c2ccccn2)cc1)NC(=O)[C@@H](NC(=O)OC)C(C)(C)C)C(C)(C)C [ATAZANAVIR]	18	60	21	330	40	3	6	8	11	3.8	38	45	540	250	21	32	6	2.5	1.3	3.4	EC50 [21]: 2.7 nM; EC50 [22]: 326 nM; EC50 [23]: 4.8 nM; EC50 [24]: 5 nM; EC50 [25]: 13 nM; CC50 [26]: 27600 nM; EC50 [27]: 4.2 nM
CC(C)(C)NC(=O)[C@@H]1C[C@@H]2CCCC[C@@H]2CN1C[C@@H](O)[C@H](Cc1ccccc1)NC(=O)[C@H](CC(N)=O)NC(=O)c1ccc2ccccc2n1	10	59	24	37	32	31	12	22	32	8	180	140	290	270	35	33	4.8	3.2	8.3	6.7	EC50 [21]: 3 nM; EC50 [22]: > 1000 nM; EC50 [23]: 8 nM; EC50 [24]: 3 nM; EC50 [25]: 4.3 nM; CC50 [26]: 16400 nM; EC50 [27]: 7 nM
